Reference: ChEMBL document CHEMBL2331528, “Design and synthesis of bicyclic pyrazinone and pyrimidinone amides as potent TF-FVIIa inhibitors” (Bioorg Med Chem Lett, 2013)

How the values were obtained:
Coagulation factor X = Coagulation factor X (Homo sapiens, UniProt P00742); assay: Inhibition of factor-10a (unknown origin) by chromogenic substrate assay
Outline: (§1)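 Ki from chromogenic substrate assays at 25 °C; n = 2.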

[1] = molecular target: Coagulation factor VII/tissue factor (Homo sapiens, UniProt P08709); assay: Inhibition of tissue factor-factor 7a (unknown origin) interaction by chromogenic substrate assay; format: protein-complex assay; outline: as §1
Chain of Coagulation factor VII/tissue factor (P08709 61-212 limits assumed): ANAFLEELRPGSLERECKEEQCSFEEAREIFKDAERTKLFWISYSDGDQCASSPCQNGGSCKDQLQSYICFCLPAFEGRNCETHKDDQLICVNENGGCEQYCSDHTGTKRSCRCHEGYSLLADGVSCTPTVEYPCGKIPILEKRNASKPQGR
Chain of Coagulation factor VII/tissue factor (P08709 213-466 limits assumed): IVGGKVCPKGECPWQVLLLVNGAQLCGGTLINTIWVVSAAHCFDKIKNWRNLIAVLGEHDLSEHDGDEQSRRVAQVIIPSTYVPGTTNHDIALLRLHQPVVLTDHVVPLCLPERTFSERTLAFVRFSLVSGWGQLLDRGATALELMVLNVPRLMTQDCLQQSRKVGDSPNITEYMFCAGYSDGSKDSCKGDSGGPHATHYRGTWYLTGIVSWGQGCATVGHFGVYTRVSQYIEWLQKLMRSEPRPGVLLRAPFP
Chain of Coagulation factor VII/tissue factor (P13726 33-295 partner limits assumed): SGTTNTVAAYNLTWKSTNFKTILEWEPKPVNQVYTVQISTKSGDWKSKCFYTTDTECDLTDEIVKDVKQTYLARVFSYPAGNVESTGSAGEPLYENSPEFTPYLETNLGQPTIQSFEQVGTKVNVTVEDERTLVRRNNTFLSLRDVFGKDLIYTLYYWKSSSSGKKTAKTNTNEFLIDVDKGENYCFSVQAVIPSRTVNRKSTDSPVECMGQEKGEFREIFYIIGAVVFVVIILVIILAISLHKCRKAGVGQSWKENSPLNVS

Prothrombin = Prothrombin (Homo sapiens, UniProt P00734); assay: Inhibition of thrombin (unknown origin) by chromogenic substrate assay; outline: as §1
Plasma [2] = assay: Fraction unbound in human plasma; format: ADME, cell-free
Homo sapiens [3] = species on record: Homo sapiens; assay: Selectivity ratio of Ki for factor-10a (unknown origin) to Ki for tissue factor-factor 7a (unknown origin) interaction
Homo sapiens [4] = species on record: Homo sapiens; assay: Selectivity ratio of Ki for factor-11a (unknown origin) to Ki for tissue factor-factor 7a (unknown origin) interaction
Homo sapiens [5] = species on record: Homo sapiens; assay: Selectivity ratio of Ki for thrombin (unknown origin) to Ki for tissue factor-factor 7a (unknown origin) interaction
Plasma [6] = assay: Anticoagulant activity in factor 7 deficient human plasma assessed as concentration required to prothrombin time; format: functional
Homo sapiens [7] = species on record: Homo sapiens; assay: Selectivity ratio of Ki for factor-9a (unknown origin) to Ki for tissue factor-factor 7a (unknown origin) interaction
Homo sapiens [8] = species on record: Homo sapiens; assay: Selectivity ratio of Ki for plasma kallikrein (unknown origin) to Ki for tissue factor-factor 7a (unknown origin) interaction
Homo sapiens [9] = species on record: Homo sapiens; assay: Selectivity ratio of Ki for trypsin (unknown origin) to Ki for tissue factor-factor 7a (unknown origin) interaction

Chain of Coagulation factor X (P00742 41-179 limits assumed): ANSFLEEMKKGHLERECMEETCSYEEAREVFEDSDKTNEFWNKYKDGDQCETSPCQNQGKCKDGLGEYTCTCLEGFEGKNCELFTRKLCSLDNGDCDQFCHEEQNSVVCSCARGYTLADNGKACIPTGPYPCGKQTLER
Chain of Coagulation factor X (P00742 235-488 limits assumed): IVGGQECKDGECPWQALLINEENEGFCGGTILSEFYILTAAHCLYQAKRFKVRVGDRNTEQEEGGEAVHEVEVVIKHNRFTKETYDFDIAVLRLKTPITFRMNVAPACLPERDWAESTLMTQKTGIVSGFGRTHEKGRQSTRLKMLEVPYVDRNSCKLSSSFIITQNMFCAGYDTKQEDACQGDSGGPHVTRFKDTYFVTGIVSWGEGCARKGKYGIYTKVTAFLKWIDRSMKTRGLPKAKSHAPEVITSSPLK

SMILES	Ki (Coagulation factor X) [nM]	Ki [1] [nM]	Ki (Prothrombin) [nM]	other results
N=C(N)c1ccc(CNC(=O)[C@@H]2CCc3c(Cl)nc(NC4CCC4)c(=O)n32)cc1	> 15000	30	35	
CCCC1(CCC)C[C@@H](C(=O)NCc2ccc(C(=N)N)cc2)n2c1c(Cl)nc(NC1CCC1)c2=O	550	28	170	
CCCNc1cnc2n(c1=O)[C@H](C(=O)NCc1ccc(C(=N)N)cc1)CC2(CCC)CCC	3600	620	1200	
CCC1(CC)C[C@@H](C(=O)NCc2ccc(C(=N)N)cc2)n2c1c(Cl)nc(NC1CCC1)c2=O	3300	7.3	210	Cp(f) (Plasma [2]): 6.8%; Ratio Ki (Homo sapiens [3]): > 160; Ratio Ki (Homo sapiens [4]): > 160; Ratio Ki (Homo sapiens [5]): 30; Activity (Plasma [6]): 5.6 µM; Ratio Ki (Homo sapiens [7]): > 160; Ratio Ki (Homo sapiens [8]): < 3; Ratio Ki (Homo sapiens [9]): < 3
CCC[C@@]1(C)C[C@@H](C(=O)NCc2ccc(C(=N)N)cc2)n2c1c(Cl)nc(NC1CCC1)c2=O	2200	21	110	
CCCNc1cnc2n(c1=O)[C@H](C(=O)NCc1ccc(C(=N)N)cc1)CC2(C)C	> 15000	290	1800	
CCC1(CC)C[C@@H](C(=O)NCc2ccc(CN)cc2)n2c1c(Cl)nc(NC1CCC1)c2=O		300		
C[C@@]1(C(=O)NCc2ccccc2)C[C@@H](C(=O)NCc2ccc(C(=N)N)cc2)n2c1c(Cl)nc(NC1CCC1)c2=O	3700	560	> 15000	
C=CC[C@]1(C)C[C@@H](C(=O)NCc2ccc(C(=N)N)cc2)n2c1c(Cl)nc(NC1CCC1)c2=O	650	5.8	220	
C[C@@]1(CO)C[C@@H](C(=O)NCc2ccc(C(=N)N)cc2)n2c1c(Cl)nc(NC1CCC1)c2=O	> 15000	72	> 15000	
CNC(=O)[C@]1(C)C[C@@H](C(=O)NCc2ccc(C(=N)N)cc2)n2c1c(Cl)nc(NC1CCC1)c2=O	1100	2100	> 15000	
CCCNc1cnc2n(c1=O)[C@H](C(=O)NCc1ccc(C(=N)N)cc1)CC2(CC)CC	12000	75	5200	
CCC1(CC)C[C@@H](C(=O)NCc2ccc3c(N)noc3c2)n2c1c(Cl)nc(NC1CCC1)c2=O		1900		
CCC[C@]1(C)C[C@@H](C(=O)NCc2ccc(C(=N)N)cc2)n2c1c(Cl)nc(NC1CCC1)c2=O	1000	23	36	
CCCNc1cnc2n(c1=O)[C@H](C(=O)NCc1ccc(C(=N)N)cc1)C[C@@]2(C)CC	> 15000	150	2100	
CCC1(CC)C[C@@H](C(=O)NCc2ccc3c(N)nccc3c2)n2c1c(Cl)nc(NC1CCC1)c2=O		360		
N=C(N)c1ccc(CNC(=O)[C@@H]2CC3(CCCC3)c3c(Cl)nc(NC4CCC4)c(=O)n32)cc1	> 15000	99	78	
CCCNc1cnc2n(c1=O)[C@H](C(=O)NCc1ccc(C(=N)N)cc1)CC2	> 15000	186	150	

Second part, led by results:

Ki (Coagulation factor X) [nM]	Ki [1] [nM]	Ki (Prothrombin) [nM]	SMILES	other results
> 15000	70	380	CC1(C)C[C@@H](C(=O)NCc2ccc(C(=N)N)cc2)n2c1c(Cl)nc(NC1(CO)CCCC1)c2=O	
> 15000	19	260	CCNc1nc(Cl)c2n(c1=O)[C@H](C(=O)NCc1ccc(C(=N)N)cc1)CC2(C)C	
> 15000	43	220	CC(C)CNc1nc(Cl)c2n(c1=O)[C@H](C(=O)NCc1ccc(C(=N)N)cc1)CC2(C)C	
> 15000	60	160	CC1(C)C[C@@H](C(=O)NCc2ccc(C(=N)N)cc2)n2c1c(Cl)nc(NC1CCCC1)c2=O	
> 15000	23	200	CC1(C)C[C@@H](C(=O)NCc2ccc(C(=N)N)cc2)n2c1c(Cl)nc(NC1CCC1)c2=O	
2800	68	220	CC(C)(C)Nc1nc(Cl)c2n(c1=O)[C@H](C(=O)NCc1ccc(C(=N)N)cc1)CC2(C)C	
	190		Cc1ccc(CNc2nc(Cl)c3n(c2=O)[C@H](C(=O)NCc2ccc(C(=N)N)cc2)CC3(C)C)o1	
> 15000	37	360	CC1(C)C[C@@H](C(=O)NCc2ccc(C(=N)N)cc2)n2c1c(Cl)nc(NC1CC1)c2=O	
	132	32	CC(C)(C)OC(=O)CNc1nc(Cl)c2n(c1=O)[C@H](C(=O)NCc1ccc(C(=N)N)cc1)CC2(C)C	
> 15000	76	220	CC1(C)C[C@@H](C(=O)NCc2ccc(C(=N)N)cc2)n2c1c(Cl)nc(NCC1CCCCC1)c2=O	
> 15000	17	130	CC(C)Nc1nc(Cl)c2n(c1=O)[C@H](C(=O)NCc1ccc(C(=N)N)cc1)CC2(C)C	
	84		CC(Nc1nc(Cl)c2n(c1=O)[C@H](C(=O)NCc1ccc(C(=N)N)cc1)CC2(C)C)C(C)(C)C (stereo partly specified)	
	130		COCC(C)Nc1nc(Cl)c2n(c1=O)[C@H](C(=O)NCc1ccc(C(=N)N)cc1)CC2(C)C (stereo partly specified)	
> 15000	24	230	CNc1nc(Cl)c2n(c1=O)[C@H](C(=O)NCc1ccc(C(=N)N)cc1)CC2(C)C	
